Data on two compounds can be found in ChEMBL document CHEMBL4130564, “Indolylalkyltriphenylphosphonium Analogues Are Membrane-Depolarizing Mycobactericidal Agents” (ACS Med Chem Lett, 2017).

This experiment has as its system Mycobacterium tuberculosis. Kind of experiment: Induction of membrane disruption in Mycobacterium bovis BCG ATCC 35734 harboring piniBAC-RFP assessed as increase in iniBAC cluster transactivation up to 100 uM after 24 hrs by RFP-based fluorescence assay. In kind it is functional, organism-based. The conditions noted are these: BCG str. ATCC 35743. The method in brief:
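Recombinant M. bovis carrying iniBAC promoter-driven RFP treated 24 h with 0.4–100 μM; promoter induction read as RFP fluorescence; isoniazid as positive control.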

Structures are written as SMILES. Active and inactive are the calls of the source. The calls are words filed in the database; no cut-off is given here.

In the case of `COc1cccc2ccn(CCCCC[P+](c3ccccc3)(c3ccccc3)c3ccccc3)c12.[I-]`, the outcome was inactive.

On to `NNC(=O)c1ccncc1`, for which the result was Active.
